Experimental data collected from several papers.
Lines come from different studies, so protocols differ.
HRH3: Histamine H3 receptor (HRH3, Homo sapiens, UniProt Q9Y5N1)
SLC10A2: Ileal sodium/bile acid cotransporter (SLC10A2, Homo sapiens, UniProt Q12908)
WDR5: WD repeat-containing protein 5 (WDR5, Homo sapiens, UniProt P61964)
Hypoxanthine-guanine-xanthine phosphoribosyltransferase: Hypoxanthine-guanine-xanthine phosphoribosyltransferase (Plasmodium falciparum, UniProt P20035)
DRD5: D(1B) dopamine receptor (DRD5, Homo sapiens, UniProt P21918)
CYP1B1: Cytochrome P450 1B1 (CYP1B1, Homo sapiens, UniProt Q16678)

CN(C)c1ccc(/C=C2\CCc3cc(OCCCN4CCCCC4)ccc3C2=O)cc1  Ki (HRH3; ligand displacement, radioligand; cell membranes): 0.07 µM
CC(C)(C#N)c1cc(Cn2cncn2)cc(C(C)(C)C#N)c1  Ki (SLC10A2; transporter uptake, inhibitor): 402 µM
COc1cc(CNC(=O)c2cccc(CNC3=NCCN3)c2F)cc(OC)c1  Ki (WDR5; ligand displacement, FP): 1.23 µM
O=c1c(O)c(NC[C@@H](CO)NCc2c[nH]c3c(O)ncnc23)c1=O  Ki (Hypoxanthine-guanine-xanthine phosphoribosyltransferase; enzyme activity, inhibitor; pH 7.4): > 20 µM
O=C1c2ccccc2CCCN1CCCCN1CCN(c2ccccn2)CC1  Ki (DRD5; ligand displacement, radioligand): > 10 µM
Cc1nc(F)ccc1-c1cc(C(=O)NCc2ccc(Cl)c(Cl)c2)ccc1Cn1ccn(C)c1=N  Ki (WDR5; ligand displacement, FP): > 5 µM
CN1CCN(CCCOc2ccc(Nc3nccc(N4CCN(C)CC4)n3)cc2)CC1  Ki (HRH3; ligand displacement, radioligand; cell membranes): 0.646 µM
NS(=O)(=O)c1cc2c(cc1Cl)NC(C(Cl)Cl)NS2(=O)=O (stereo not drawn)  Ki (SLC10A2; transporter uptake, inhibitor): 377 µM
O=C(NCc1cc(Cl)cc(Cl)c1)c1cccc(Cn2ccnc2)c1  Ki (WDR5; ligand displacement, FP): 0.681 µM
C=C[C@H]1C[N@@]2CC[C@H]1C[C@H]2[C@H](O)c1ccnc2ccc(OC)cc12  Ki (SLC10A2; transporter uptake, inhibitor): 223 µM
CCOc1c(O)cc(Br)c2c1CN1CCc3cc(OCC(F)F)c(O)cc3[C@@H]1C2  Ki (DRD5; cell-free assay, radioligand): 0.082 µM
CCOC(=O)[C@](CC)(CCCS(=O)(=O)CCOCCOCCNC(=O)OC(C)(C)C)NC(=O)c1ccc(C2CC2)c(Cc2ccc(F)cc2)n1  Ki (Cannabinoid receptor 2 (CNR2, Homo sapiens, UniProt P34972); ligand displacement, radioligand; cell membranes): 0.045 µM
C#Cc1cccc2oc(-c3ccccc3)cc(=O)c12  Ki (CYP1B1; enzyme activity, inhibitor, fluorescence; 6 min, pH 7.6): 0.21 µM
COc1cc(O)c(CC=C(C)C)c(O)c1C(=O)/C=C/c1ccc(O)cc1  Ki (CYP1B1; enzyme activity, inhibitor, fluorescence; 15 min, pH 7.4): 0.17 µM
O=C1CN(C[C@@H](CO)NCc2c[nH]c3c(O)ncnc23)S(=O)(=O)N1  Ki (Hypoxanthine-guanine-xanthine phosphoribosyltransferase; enzyme activity, inhibitor; pH 7.4): > 20 µM
CN1CCN(CC/C=C2/c3ccccc3Sc3ccc(S(=O)(=O)N(C)C)cc32)CC1  Ki (SLC10A2; transporter uptake, inhibitor): 808 µM
COc1ccc(C2=NN(C(C)C)C(=O)C3CC=CCC23)cc1-c1ccc(C(=O)N2CCC[C@@H]2C(N)=O)cc1 (mixture of isomers)  Ki (Class 1 phosphodiesterase PDEB1 (PDEB1, Trypanosoma brucei, UniProt Q8WQX9); enzyme activity, inhibitor): 0.631 µM
CN(C)c1ccc(/C=C2\CCc3cc(OCc4ccc(OCCCN5CCCCC5)cc4)ccc3C2=O)cc1  Ki (HRH3; ligand displacement, radioligand; cell membranes): 0.041 µM
CN(C(=O)[C@@H]1Cc2ccccc2CN1C(=O)c1ccc(Cl)s1)c1ccc(N2CCCCC2=O)cc1  Ki (Coagulation factor X (F10, Homo sapiens, UniProt P00742); enzyme activity, inhibitor, absorbance): 28 µM
CCCCN1CCC(COC(=O)c2ccc(N)c(OCF)c2)CC1  Ki (Beta-2 adrenergic receptor (ADRB2, Homo sapiens, UniProt P07550); cell-free assay, radioligand): > 10 µM
CCCc1ccc(OCCCCCN2CCC(C)CC2)cc1  Ki (HRH3; ligand displacement, radioligand; cell membranes): 0.156 µM
C#Cc1ccc2oc(-c3ccccc3)cc(=O)c2c1  Ki (CYP1B1; enzyme activity, inhibitor, fluorescence; 6 min, pH 7.6): 0.54 µM
CCOC(=O)C1=C(C)NC(C)=C(C(=O)OC)C1c1cccc(Cl)c1Cl (stereo not drawn)  Ki (SLC10A2; transporter uptake, inhibitor): 49.7 µM
C#Cc1ccc2cc(-c3ccccc3)c(=O)oc2c1  Ki (CYP1B1; enzyme activity, inhibitor, fluorescence; 6 min, pH 7.6): 1.72 µM
O=C1CCCc2cc(OCCCN3CCCCC3)ccc21  Ki (HRH3; ligand displacement, radioligand; cell membranes): 0.068 µM
O=c1cc([C@@H](CO)NCc2c[nH]c3c(O)ncnc23)o[nH]1  Ki (Hypoxanthine-guanine-xanthine phosphoribosyltransferase; enzyme activity, inhibitor; pH 7.4): > 20 µM
CN(C)c1ccc(/C=C/C=C2\CCc3ccc(OCc4ccc(OCCCN5CCCCC5)cc4)cc3C2=O)cc1  Ki (HRH3; ligand displacement, radioligand; cell membranes): 0.087 µM
C[C@H]1[C@H](NC(=O)/C(=N\OC(C)(C)C(=O)O)c2csc(N)n2)C(=O)N1S(=O)(=O)O  Ki (SLC10A2; transporter uptake, inhibitor): 1850 µM
O=C1CCCc2cc(OCc3ccc(OCCCN4CCCCC4)cc3)ccc21  Ki (HRH3; ligand displacement, radioligand; cell membranes): 0.019 µM
Cc1nc(F)ccc1-c1cc(Cn2ccn(C)c2=N)cc(C(=O)NCc2ccc(Cl)c(Cl)c2)c1  Ki (WDR5; ligand displacement, FP): < 1e-06 µM
CCc1ccc(OCCCCCCN2CCCC(C)C2)cc1 (stereo not drawn)  Ki (HRH3; ligand displacement, radioligand; cell membranes): 0.0741 µM
O=C1N[C@@H]([C@@H](CO)NCc2c[nH]c3c(O)ncnc23)CO1  Ki (Hypoxanthine-guanine-xanthine phosphoribosyltransferase; enzyme activity, inhibitor; pH 7.4): > 20 µM
CCCCNc1cc(C(=O)O)cc(S(N)(=O)=O)c1Oc1ccccc1  Ki (SLC10A2; transporter uptake, inhibitor): 225 µM
CCCc1ccc(OCCCCCN2CCCCC2)cc1  Ki (HRH3; ligand displacement, radioligand; cell membranes): 0.048 µM
C#Cc1ccc2c(=O)cc(-c3ccccc3)oc2c1  Ki (CYP1B1; enzyme activity, inhibitor, fluorescence; 6 min, pH 7.6): 0.42 µM
NS(=O)(=O)NC[C@@H](CO)NCc1c[nH]c2c(O)nc(O)nc12  Ki (Hypoxanthine-guanine-xanthine phosphoribosyltransferase; enzyme activity, inhibitor; pH 7.4): > 20 µM
CNC(=C[N+](=O)[O-])NCCSCc1ccc(CN(C)C)o1  Ki (SLC10A2; transporter uptake, inhibitor): 886 µM
OC[C@@]12C[C@@H]1[C@@H](n1cnc3c(NC(C4CCCC4)C4CCCC4)nc(Cl)cc31)[C@H](O)[C@@H]2O  Ki (DRD5; cell-free assay, radioligand): 5.1 µM
COc1ccccc1N1CCN(CCCCN2CCc3ccccc3C2=O)CC1  Ki (DRD5; ligand displacement, radioligand): 6.86 µM
